{
  "source": "ChEMBL document CHEMBL1151818",
  "about": "“Antimalarial peptides from marine cyanobacteria: isolation and structural elucidation of gallinamide A” (J Nat Prod, 2009)",
  "key": {"Plasmodium falciparum": {"system": "Plasmodium falciparum", "experiment": "Antimalarial activity against chloroquine-resistant Plasmodium falciparum W2", "format": "functional, organism-based"}, "Trypanosoma cruzi": {"system": "Trypanosoma cruzi", "experiment": "Antitrypanosomal activity against Trypanosoma cruzi at 16.9 uM", "format": "functional, organism-based", "outline": "(§1)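 In vitro assay; 16.9 µM was the highest concentration tested.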"}, "NCI-H460 [1]": {"system": "NCI-H460", "experiment": "Cytotoxicity against human NCI-H460 cells at 16.9 uM", "format": "functional, cell-based", "outline": "as §1"}, "[2]": {"experiment": "Cytotoxicity against african green monkey Vero cells", "format": "cell-based", "settings": "chlorocebus sabaeus, read-out: TC50 (the source's name)"}, "N2a": {"system": "N2a", "experiment": "Cytotoxicity against mouse Neuro2a cells at 16.9 uM", "format": "functional, cell-based", "outline": "as §1"}, "Leishmania donovani": {"system": "Leishmania donovani", "experiment": "Antileishmanial activity against Leishmania donovani", "format": "functional, organism-based"}, "NCI-H460 [3]": {"system": "NCI-H460", "experiment": "Cytotoxicity against human NCI-H460 cells", "format": "functional", "settings": "read-out: TC50 (the source's name)", "outline": "as §1"}},
  "note": "Calls of active or inactive are those of the source. No cut-off for these calls is given here. Non-standard residues stand in square brackets, D forms with d. Residues, ends and D or L forms follow the SMILES beside them. *: point of attachment. X1 = COC1=CC(=O)N(C(=O)[C@@H](O*)C(C)C)[C@H]1Cc1ccccc1; NMe2Val = CC(C)[C@@H](C(=O)*)N(C)C; NMeV = CN[C@H](C(=O)O)C(C)C",
  "data": [
    {"smiles": "CC[C@H](C)[C@@H](C(=O)O[C@@H](CC(C)C)C(=O)N[C@@H](CC(C)C)C(=O)N[C@@H](C)/C=C/C(=O)N1C(=O)C=C(OC)[C@@H]1C)N(C)C", "note": "[GALLINAMIDE A]", "values": [
      {"measurement": "IC50", "setting": "Plasmodium falciparum", "value": 8.4, "unit": "µM"},
      {"measurement": "IC50", "setting": "Trypanosoma cruzi", "value": "> 16.9", "unit": "µM"},
      {"measurement": "Activity", "setting": "NCI-H460 [1]", "value": "inactive"},
      {"measurement": "CC50", "setting": "[2]", "value": 10.4, "unit": "µM"},
      {"measurement": "Activity", "setting": "N2a", "value": "inactive"},
      {"measurement": "IC50", "setting": "Leishmania donovani", "value": 9.3, "unit": "µM"}
    ]},
    {"smiles": "C[C@@H]1[C@H](O)[C@@H](C)/C=C/C=C/C=C/C=C/C=C/C=C/C=C/[C@H](O[C@@H]2O[C@H](C)[C@@H](O)[C@H](N)[C@@H]2O)C[C@@H]2O[C@](O)(C[C@@H](O)C[C@@H](O)[C@H](O)CC[C@@H](O)C[C@@H](O)CC(=O)O[C@H]1C)C[C@H](O)[C@H]2C(=O)O", "note": "[AMPHOTERICIN B]", "values": [
      {"measurement": "IC50", "setting": "Leishmania donovani", "value": 0.103, "unit": "µM"}
    ]},
    {"smiles": "CC1CS(=O)(=O)CCN1/N=C/c1ccc([N+](=O)[O-])o1", "note": "(stereo not given) [NIFURTIMOX]", "values": [
      {"measurement": "IC50", "setting": "Trypanosoma cruzi", "value": 13.5, "unit": "µM"}
    ]},
    {"smiles": "COC1=CC(=O)N(C(=O)[C@@H](OC(=O)[C@@H]2CCCN2C(=O)[C@@H]2CCCN2C(=O)[C@H](C(C)C)N(C)C(=O)[C@@H](NC(=O)[C@H](C(C)C)N(C)C)C(C)C)C(C)C)[C@H]1Cc1ccccc1", "note": "[DOLASTATIN 15] (NMe2Val-V[NMeV]PP-X1)", "values": [
      {"measurement": "Activity", "setting": "Plasmodium falciparum", "value": "Active"},
      {"measurement": "CC50", "setting": "NCI-H460 [3]", "value": 2.4, "unit": "nM"}
    ]}
  ]
}
